A short description of assay [1]: nonspecific flux increase, KCNQ1-free cells – parental CHO cells, counter-screen for KCNQ1 potentiator project (AID 493006;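 active means duplicate-averaged activation above buffer control mean plus 5 SD of those controls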). As to conditions: parental CHO-K1 cells, FluxOR thallium flux, at 10 µM; active compounds read high. Summed up:
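Test system: parental CHO-K1 cells, FluxOR dye-loaded / Probe or stimulus: potassium plus thallium depolarizing stimulus, 5x stock 12.5 mM K2SO4, Tl2SO4 / Timing: overnight 37 °C plating, 90 min dye, 20 min dark compound / Measured by: kinetic thallium-flux fluorescence / Read-out: max-minus-min fluorescence over baseline, percent of buffer-to-R-L3 span / Benchmarks: buffer and R-L3 controls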

Assay [2] concerns the target Potassium voltage-gated channel subfamily KQT member 1 (Homo sapiens) (UniProt P51787). Briefly: enhancement of KCNQ1 channel thallium flux – FluxOR thallium flux, CHO cells, duplicates, confirmation (AID 493007;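 active means potentiation averaged over duplicate wells exceeding buffer-only control mean by more than 3 SD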;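 on outcome: cells depolarized by a potassium plus thallium sulfate stimulus after compound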;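 on potentiation: 0% = buffer-only wells and 100% = R-L3 activator control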). As to conditions: KCNQ1 cell line, FluxOR thallium flux fluorescence, at 10 µM; active compounds read high, % of reference activator effect, buffer zero. The method, boiled down:
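Assay system: CHO cells carrying KCNQ1 | Controls: Buffer and R-L3 controls | Schedule: FluxOR dye loading 90 min, compound exposure 20 min, room temperature | Read-out: Baseline-normalized fluorescence change, percent of buffer-to-R-L3 range | Replicates: Each compound tested in duplicate | Technique: Kinetic thallium influx fluorescence with FluxOR dye, 10 s baseline, 110 s post-stimulus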

Assay [3] has as its target Potassium voltage-gated channel subfamily KQT member 2 (Rattus norvegicus) (UniProt O88943). Briefly: KCNQ2 thallium flux enhancement – KCNQ2-CHO-K1 cells, selectivity assay for KCNQ1 potentiator project (AID 493009;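 active means mean duplicate potentiation above the buffer control mean plus 5 SD of buffer wells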;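 further: assay conditions were tuned for KCNQ1 rather than KCNQ2 modulators; signal is max minus min fluorescence divided by baseline after thallium stimulus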). As to conditions: FluxOR thallium flux fluorescence, at 10 µM; active compounds read high, scaled: buffer 0, activator control 100.
Assay [4] addresses Potassium voltage-gated channel subfamily KQT member 1 (Homo sapiens) (UniProt P51787). Briefly: KCNQ1 activators by electrophysiology – IonWorks patch clamp, KCNQ1-CHO cells, orthogonal assay for KCNQ1 potentiator project, confirmation (AID 493184). The conditions noted are these: automated patch clamp current, at 10 µM; active compounds read high. The method, boiled down: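 Material: KCNQ1-expressing CHO cells; doses: 10 µM final, single point; probe or stimulus: voltage step from -90 mV holding to +40 mV, 2,000 ms; signal: automated voltage clamp, amphotericin B perforated patch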
On the technique in general: In patch-clamp work, channel activity is measured electrically.

The source made the active and inactive calls.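 How the source made its calls, unless noted: active means current rise at least 3 SD above the untreated control mean in each of two repeat wells; inactive means the rest.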

Consider 30 molecules from PubChem BioAssay.

Chain of Potassium voltage-gated channel subfamily KQT member 2 (Rattus norvegicus) (O88943 whole entry, looked up): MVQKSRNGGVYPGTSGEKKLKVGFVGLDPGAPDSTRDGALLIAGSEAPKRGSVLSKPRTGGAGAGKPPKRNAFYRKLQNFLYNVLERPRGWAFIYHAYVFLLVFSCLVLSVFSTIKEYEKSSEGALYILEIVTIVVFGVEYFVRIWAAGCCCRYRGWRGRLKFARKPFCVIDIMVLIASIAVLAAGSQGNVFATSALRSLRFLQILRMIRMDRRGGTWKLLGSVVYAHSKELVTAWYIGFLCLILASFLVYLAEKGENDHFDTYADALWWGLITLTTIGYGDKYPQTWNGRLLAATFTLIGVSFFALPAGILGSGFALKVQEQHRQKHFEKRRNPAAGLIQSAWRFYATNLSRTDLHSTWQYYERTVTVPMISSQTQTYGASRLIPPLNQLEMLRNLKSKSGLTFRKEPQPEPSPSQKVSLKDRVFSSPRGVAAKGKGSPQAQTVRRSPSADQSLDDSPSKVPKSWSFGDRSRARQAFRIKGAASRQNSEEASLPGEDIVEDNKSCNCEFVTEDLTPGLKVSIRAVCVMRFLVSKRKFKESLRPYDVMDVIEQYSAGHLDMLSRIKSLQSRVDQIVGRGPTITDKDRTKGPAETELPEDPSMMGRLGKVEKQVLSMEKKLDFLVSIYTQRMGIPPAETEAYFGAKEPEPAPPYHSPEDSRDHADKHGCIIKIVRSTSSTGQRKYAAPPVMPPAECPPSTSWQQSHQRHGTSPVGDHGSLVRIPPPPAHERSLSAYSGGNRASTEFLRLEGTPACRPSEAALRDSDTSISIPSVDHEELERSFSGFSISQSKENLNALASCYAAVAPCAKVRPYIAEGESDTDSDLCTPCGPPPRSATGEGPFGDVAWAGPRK
Chain of Potassium voltage-gated channel subfamily KQT member 1 (Homo sapiens) (P51787 whole entry, looked up): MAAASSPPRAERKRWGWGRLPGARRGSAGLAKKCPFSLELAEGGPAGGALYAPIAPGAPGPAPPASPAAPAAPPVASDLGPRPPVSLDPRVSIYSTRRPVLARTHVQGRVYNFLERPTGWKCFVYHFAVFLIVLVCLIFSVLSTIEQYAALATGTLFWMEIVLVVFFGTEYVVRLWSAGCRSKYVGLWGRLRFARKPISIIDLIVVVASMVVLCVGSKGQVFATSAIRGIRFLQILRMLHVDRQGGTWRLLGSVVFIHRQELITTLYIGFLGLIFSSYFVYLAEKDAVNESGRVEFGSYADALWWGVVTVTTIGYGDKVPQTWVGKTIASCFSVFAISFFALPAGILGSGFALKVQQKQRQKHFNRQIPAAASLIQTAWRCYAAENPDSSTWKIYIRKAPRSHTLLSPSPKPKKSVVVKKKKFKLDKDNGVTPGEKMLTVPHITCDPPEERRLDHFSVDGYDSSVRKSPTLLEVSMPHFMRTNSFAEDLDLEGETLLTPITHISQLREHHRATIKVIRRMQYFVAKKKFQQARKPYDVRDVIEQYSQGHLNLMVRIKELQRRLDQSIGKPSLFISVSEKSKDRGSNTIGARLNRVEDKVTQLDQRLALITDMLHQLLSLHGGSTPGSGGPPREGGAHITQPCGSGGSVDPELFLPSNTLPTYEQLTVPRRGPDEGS

As to `CSc1ccc(/C=N/n2c(Cc3ccc(Br)cc3)n[nH]c2=S)cc1`, the result in assay [1] and in assay [4] was inactive. For the same molecule, the potentiation is 174% (active) in assay [2] and 168% (active) in assay [3].
Take `CCC1CCCCN1C(=S)NC(=O)c1ccc([N+](=O)[O-])cc1` (stereo not given): the activation in assay [1] was 244% (active). The potentiation in assay [2] was 92.5% (active); in assay [3] it was 280% (active). In addition, the outcome in assay [4] was inactive.
Regarding `COc1ccc(OC)c(-c2cc(C(=O)N3CCN(c4ccccc4)CC3)no2)c1`, the outcome in assay [1], in assay [2], in assay [3] and in assay [4] was inactive.
Take `CC(C)Cn1c(=S)[nH]c2cc(Cl)ccc21`: the activation in assay [1] is 196% (active). Moreover, the potentiation was 70.5% (active) in assay [2] and 225% (active) in assay [3]. Besides, the result in assay [4] was inactive.
In the same order, the values of `CCC(C)CCCCCCCCCCC(=O)O` (stereo not given) are 382% (active), 318% (active), 302% (active) and “inactive”.
Turning to `CC1(C)CC(=O)C2=C(C1)N(c1cccc(Cl)c1)C(=O)NC2(C(F)(F)F)C(F)(F)F`, the result in assay [1], in assay [3] and in assay [4] was inactive. Further, in assay [2], the potentiation was 19.5% (active).
For the molecule `CCOc1ccc2nc(Nc3nc4ccc(NC(C)=O)cc4s3)sc2c1`, the outcome in assay [1], in assay [2], in assay [3] and in assay [4] was inactive.
Take `CCOC(=O)c1c(N2C(=O)Nc3ccccc3N2O)n[nH]c1-c1cccc(Cl)c1`: the result in assay [1], in assay [2], in assay [3] and in assay [4] was inactive.
On to `Oc1ccc(N=Nc2ccc3c(c2)OCCO3)c2cccnc12`, for which the activation in assay [1] was 261% (active). Besides, the potentiation in assay [2] was 92.5% (active); in assay [3], 384% (active). In assay [4], the result was inactive.
For the molecule `N#CC1(c2ccc(NC(=O)c3ccccc3F)cc2)CCCC1`, the outcome in assay [1], in assay [2], in assay [3] and in assay [4] was inactive.
Turning to `O=C(NC(=S)N1CCN(Cc2ccc3c(c2)OCO3)CC1)c1cccc(Br)c1`, the activation in assay [1] was 314% (active). The potentiation in assay [2] is 123% (active); in assay [3] it was 349% (active). In addition, the result in assay [4] was inactive.
As to `O=c1[nH]c(Nc2ccccc2)cc2cc(Br)ccc12`, the result in assay [1], in assay [2], in assay [3] and in assay [4] was inactive.
Regarding `Cc1ccc(C(=O)OCC(=O)Nc2sc3c(c2C#N)CCCC3)cc1NC(=O)c1ccco1`, the result in assay [1], in assay [2], in assay [3] and in assay [4] was inactive.
With `CC1=NN(C(=O)c2csc(C)c2C)C(O)(C(F)(F)F)C1` (stereo not given), the outcome in assay [1], in assay [2], in assay [3] and in assay [4] was inactive.
Consider `CCOC(=O)c1sc(C)nc1C1CCN(C(=O)OCC)CC1`, for which the result in assay [1], in assay [2], in assay [3] and in assay [4] was inactive.
Regarding `CC(C)N(C(=O)CSc1ncnc2sc(-c3ccccc3)cc12)C(C)C`, the outcome in assay [1], in assay [2], in assay [3] and in assay [4] was inactive.
For `CC1Oc2ccccc2OC1(O)c1ccccn1` (stereo not given), in assay [1], the activation is 142% (active). Also, the potentiation was 26.5% (active) in assay [2] and 142% (active) in assay [3]. The outcome in assay [4] was inactive.
Turning to `CCCNC1=CC(=O)CC(C)(C)C1`, the outcome in assay [1], in assay [2], in assay [3] and in assay [4] was inactive.
With `Cc1cccc(/C=N/n2c(COc3ccccc3)n[nH]c2=S)c1`, the outcome in assay [1] and in assay [4] was inactive. For the same molecule, the values for the potentiation in assay [2] and in assay [3] were 60.5% (active) and 142% (active), respectively.
Turning to `CC1CCCCC1NC(=S)NC(=O)c1cccs1` (stereo not given), the activation in assay [1] is 181% (active). The values for the potentiation in assay [2] and in assay [3] were 100% (active) and 300% (active), respectively. Further, the result in assay [4] was inactive.
Regarding `Cc1ccc(OCC(=O)NC(=S)Nc2ccc(Br)cn2)cc1`, the result in assay [1], in assay [3] and in assay [4] was inactive. The potentiation in assay [2] was 19.5% (active).
In the case of `CCCCN(CCCC)C(=S)N/N=C/c1c(C)[nH]n(-c2ccccc2)c1=O`, the activation in assay [1] is 198% (active). The potentiation in assay [2] was 123% (active); in assay [3] it was 239% (active). For the same molecule, in assay [4], the result was inactive.
In the same order, the values of `COc1ccc(C(=O)NC(=S)N2CCC(C)CC2)cc1Br` are 185% (active), 90% (active), 290% (active) and “inactive”.
With `CN1C=CC=C/C1=C1\SC(=S)N(C2CCCCC2)C1=O`, the outcome in assay [1], in assay [2], in assay [3] and in assay [4] was inactive.
Consider `CS(=O)(=O)NN1C(=O)c2ccccc2NC1c1ccccc1F` (stereo not given), for which the activation in assay [1] is 143% (active). In addition, the potentiation in assay [2] is 32.5% (active). Also, the result in assay [3] and in assay [4] was inactive.
As for `O=c1c(O)c(-c2ccc3c(c2)OCO3)oc2ccccc12`, the result in assay [1] and in assay [4] was inactive. In addition, the potentiation in assay [2] was 41.5% (active); in assay [3], 162% (active).
As to `CCCCOC(=O)c1ccc(NC(=S)NC(=O)c2c(Cl)cnn2C)cc1`, the outcome in assay [1] and in assay [4] was inactive. The figures for the potentiation in assay [2] and in assay [3] were 77.5% (active) and 160% (active), respectively.
Turning to `COc1ccc(N/C=C/C(=O)c2cc(OC)c(OC)c(OC)c2)cc1`, in assay [1], the activation is 366% (active). Moreover, the figures for the potentiation in assay [2] and in assay [3] were 188% (active) and 365% (active), respectively. Also, the outcome in assay [4] was inactive.
The matching figures for `C=CCn1c(SCC(N)=O)nc2scc(-c3ccc(C)o3)c2c1=O`: 223% (active), 79.5% (active), 230% (active) and “inactive”.
`O=C(NC(=S)N1CCCc2ccccc21)c1ccc([N+](=O)[O-])cc1`: the activation in assay [1] is 202% (active). Moreover, the potentiation in assay [2] was 82% (active); in assay [3], 247% (active). For the same molecule, the result in assay [4] was inactive.
